Laboratory results: ChEMBL document CHEMBL2311371, “Effects of fluorines on nonsecosteroidal vitamin D receptor agonists” (2013)

Assays:
[1] = system: HL-60; experiment: Induction of human HL60 cell differentiation after 4 days by WST-8 assay relative to 1.25-OH2 D3; type: functional
How it was run: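 HL-60 cells seeded 2×10^5 cells/mL in RPMI-1640 with 10% heat-inactivated FBS and antibiotics, 37 °C, 5% CO2. Cultured 4 days with 10^-10 to 10^-7 M compound. On the final day, PMA (final 100 ng/mL) plus WST-8 (final 20%) added for 90 min; absorbance change read at 450 nm. EC50 expressed as ratio to 1,25(OH)2D3 (set 100%).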

[2] = target: T1, Vitamin D3 receptor (Homo sapiens) (UniProt P11473); experiment: Agonist activity at VDR in human MG-63 cells assessed as osteocalcin production compound incubated for 8 hrs measured after 4 days by EIA relative to 1,25(OH)2D3; type: cell-based
T1 sequence (whole entry): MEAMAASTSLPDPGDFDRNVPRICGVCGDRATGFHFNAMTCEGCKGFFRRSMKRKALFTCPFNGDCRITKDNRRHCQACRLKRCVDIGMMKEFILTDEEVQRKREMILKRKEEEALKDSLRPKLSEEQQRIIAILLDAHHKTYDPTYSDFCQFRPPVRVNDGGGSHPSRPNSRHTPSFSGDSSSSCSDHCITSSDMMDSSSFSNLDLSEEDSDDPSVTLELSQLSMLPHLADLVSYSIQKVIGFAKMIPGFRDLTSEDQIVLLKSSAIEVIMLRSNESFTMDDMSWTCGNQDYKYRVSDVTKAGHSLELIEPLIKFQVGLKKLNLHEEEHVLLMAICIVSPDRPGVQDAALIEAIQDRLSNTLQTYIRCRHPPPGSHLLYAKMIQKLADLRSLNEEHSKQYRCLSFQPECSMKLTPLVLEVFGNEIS
How it was run: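 MG-63 cells seeded 2×10^3/well in serum-free MEM, 24 h at 37 °C, 5% CO2; washed and switched to 5% DCC-FBS/MEM. Serial dilutions 10^-7 to 10^-11 mol/L (0.1% DMSO) applied 8 h, then medium replaced and culture continued 4 days. Gla-type osteocalcin in supernatant measured by EIA at 450 nm against standards. EC50 expressed as ratio to 1,25(OH)2D3 (set 100%).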

[3] = target: T1, Vitamin D3 receptor (Homo sapiens); experiment: Agonist activity at VDR in human MG-63 cells assessed as transcriptional activation of osteopontin gene after 3 days by luciferase reporter gene assay relative to 1,25(OH)2D3; type: cell-based
How it was run: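 MG-63 cells seeded 2×10^3/well, 24 h at 37 °C, 5% CO2. Cotransfected with VDRE-luciferase construct (three osteopontin-promoter VDRE repeats, 0.05 µg) plus pRL-SV40 (0.001 µg) by lipofection. Kept 8 h in MEM with 5% DCC-FBS, then dosed 10^-7 to 10^-11 mol/L (0.1% DMSO) for 3 days. Dual-luciferase readout on lysates. EC50 expressed as ratio to 1,25(OH)2D3 (set 100%).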

Compound	Activity [1]	Activity [2]	Activity [3]
CCC(CC)(c1ccc(CCC(O)(C(F)(F)F)C(F)(F)F)c(C)c1)c1ccc(OC[C@@H](O)CCC(=O)[O-])c(C)c1.[Na+]	106%	429%	91%
CCC(CC)(c1ccc(C#CC(O)(C(F)(F)F)C(F)(F)F)c(C)c1)c1ccc(OC[C@@H](O)CCC(=O)[O-])c(C)c1.[Na+]	227%	546%	30%
CCC(CC)(c1ccc(OCC(O)CO)c(C)c1)c1ccc(OCC(O)C(C)(C)C)c(C)c1 (centres undefined) [LG-190178]	71%	185%	–
CCC(CC)(c1ccc(/C=C/C(O)(C(F)(F)F)C(F)(F)F)c(C)c1)c1ccc(OC[C@@H](O)CCC(=O)[O-])c(C)c1.[Na+]	252%	3750%	592%
CCC(O)(/C=C/c1ccc(C(CC)(CC)c2ccc(OC[C@@H](O)CCC(=O)[O-])c(C)c2)cc1C)CC.[Na+]	126%	447%	105%
